The results in this text go back to ChEMBL document CHEMBL1629684, “Effects of ravuconazole treatment on parasite load and immune response in dogs experimentally infected with Trypanosoma cruzi” (Antimicrob Agents Chemother, 2010).

For data set [1], the system named is Canis familiaris. The data set is described as follows: Toxicity in mongrel dog infected with Trypanosoma cruzi Y assessed as weight loss at 12 mg/kg, po BID for 90 days started 12 to 22 days postinfection measured after 1 day. Particulars: in vivo, 24 h. The format is organism-based, Canis lupus familiaris. Details: dose 12 mg/kg, route oral. Summed up:
(§1)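 Body weight gain, in kg, was recorded for infected dogs 1 day and 6 months after the end of oral b.i.d. treatment. Treated animals were compared with infected untreated and noninfected control groups.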

Data set [2] concerns Trypanosoma cruzi. The data set is described as follows: Antimicrobial activity against Trypanosoma cruzi Berenice-78 infected in mongrel dog assessed as survival of dog at 7 mg/kg, po BID started 12 to 22 days postinfection measured after 1 day. The format is functional. Summed up:
(§2)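 Four-month-old mongrel dogs (five per group) received 2.0 × 10^3 Y or Berenice-78 bloodstream trypomastigotes/kg. Oral dosing began 12–22 days postinfection, when parasitemia was detected by fresh blood examination: 12 mg/kg q12h for 90 days, or 7 mg/kg q12h for 60 days. Ear-vein blood was checked from day 10. Mortality was expressed as the cumulative percentage of dead animals.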

Data set [3] concerns Canis familiaris. The data set is described as follows: Toxicity in mongrel dog infected with Trypanosoma cruzi Berenice-78 assessed as weight loss at 7 mg/kg, po BID for 90 days started 12 to 22 days postinfection measured after 6 months. Particulars: in vivo, 4383 h. On the set-up: dose 7 mg/kg, route oral. Format: organism-based, Canis lupus familiaris. Summed up: as §1

The subject of data set [4] is Trypanosoma cruzi. The data set is described as follows: Antimicrobial activity against Trypanosoma cruzi Y infected in mongrel dog assessed as survival of dog at 7 mg/kg, po BID started 12 to 22 days postinfection measured after 1 day. The format is functional. The gist of the method: as §2
Data set [5] has as its system Canis familiaris. The data set is described as follows: Toxicity in mongrel dog infected with Trypanosoma cruzi Y assessed as weight loss at 7 mg/kg, po BID for 90 days started 12 to 22 days postinfection measured after 6 months. On the set-up: dose 7 mg/kg, route oral. Format: organism-based, Canis lupus familiaris. As to conditions: in vivo, 4383 h. The gist of the method: as §1

In data set [6] the test system is Canis familiaris. The data set is described as follows: Immunostimulatory activity in mongrel dog infected with Trypanosoma cruzi Y assessed as production of antibody IgG at 7 mg/kg, po BID for 90 days measured up to 30 days by ELISA. Format: functional, organism-based. On the set-up: dose 7 mg/kg. As to conditions: Canis lupus familiaris. Summed up:
(§3)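 Serum was taken before inoculation and then monthly until 6 months posttreatment, and stored at −80°C. ELISA plates were coated with alkaline extract of Y-strain parasites grown to exponential phase in LIT medium. Bound total IgG or IgG2 was detected with peroxidase-labeled anti-dog conjugates and read at 490 nm. Cutoff was the mean absorbance of 10 uninfected dogs plus 2 SD.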

For data set [7], the system named is Trypanosoma cruzi. The data set is described as follows: Antimicrobial activity against Trypanosoma cruzi Berenice-78 infected in mongrel dog assessed as parasite level in blood of dog at 7 mg/kg, po BID started 12 to 22 days postinfection measured after 30 days by PCR analysis. Format: functional. The gist of the method: (§4)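 Blood PCR for T. cruzi on treated dogs (n = 5 per group) at 1 and 6 months posttreatment. Each reaction took 2 μl blood DNA template in Tris-HCl pH 9.0, 75 mM KCl, 3.5 mM MgCl2 and 0.2 mM dNTPs. Cycling was 95°C 5 min, then 2 cycles annealing at 30°C, 33 cycles at 40°C, and 72°C 5 min. Products were run on 6% polyacrylamide and silver stained. Reported as rate of positive animals.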

The test system of data set [8] is Canis familiaris. The data set is described as follows: Immunostimulatory activity in mongrel dog infected with Trypanosoma cruzi Berenice-78 assessed as production of antibody IgG at 12 mg/kg, po BID for 90 days measured up to 30 days by ELISA. The format is functional, organism-based. On the set-up: dose 12 mg/kg. As to conditions: Canis lupus familiaris. The gist of the method: as §3

The test system of data set [9] is Canis familiaris. The data set is described as follows: Immunostimulatory activity in mongrel dog infected with Trypanosoma cruzi Berenice-78 assessed as reduction in IL10 production in right atrium at 12 mg/kg, po BID after 180 days by semiquantitative RT-PCR. Details: dose 12 mg/kg. The format is functional, organism-based. Particulars: Canis lupus familiaris, Cardiac atrium. Summed up:
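Dogs were euthanized 6 months after the end of treatment. RNA was extracted from the right atrium with acid guanidinium thiocyanate-phenol-chloroform. One microgram was DNase treated and reverse transcribed with oligo(dT) for 1 h at 42°C. IFN-γ or IL-10 cDNA was amplified with 1.5 mM MgCl2: 94°C 5 min, n cycles of 94/57/72°C, final extension 72°C 6 min. Expression was scored semiquantitatively against infected untreated and noninfected dogs.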

The test system of data set [10] is Trypanosoma cruzi. The data set is described as follows: Antitrypanosomal activity against Trypanosoma cruzi Berenice-78 infected in mongrel dog assessed as reduction in parasite-induced intrafascicular collagen deposition in right atrium at 12 mg/kg, po BID after 180 days […]. Format: functional, organism-based. On the set-up: dose 12 mg/kg. Particulars: Cardiac atrium.

For data set [11], the system named is Trypanosoma cruzi. The data set is described as follows: Antitrypanosomal activity against Trypanosoma cruzi Berenice-78 infected in mongrel dog assessed as reduction in parasite-induced intrafascicular collagen deposition in right atrium at 7 mg/kg, po BID after 180 days […]. Format: functional, organism-based. Details: dose 7 mg/kg. Particulars: Cardiac atrium.

Data set [12] deals with Trypanosoma cruzi. The data set is described as follows: Antimicrobial activity against Trypanosoma cruzi Berenice-78 infected in mongrel dog assessed as parasite level in blood of dog at 12 mg/kg, po BID started 12 to 22 days postinfection measured after 6 months by PCR analysis. The format is functional. Summed up:
as §4

In data set [13] the test system is Trypanosoma cruzi. The data set is described as follows: Antimicrobial activity against Trypanosoma cruzi Berenice-78 infected in mongrel dog assessed as suppression of microbial proliferation at 7 mg/kg, po BID started 12 to 22 days postinfection measured after 1 day. The format is functional, organism-based. On the set-up: dose 7 mg/kg. Summed up: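 Mongrel dogs, 4 months old, dewormed and vaccinated, were inoculated with 2.0 × 10^3 bloodstream trypomastigotes/kg. Oral b.i.d. (q12h) dosing began 12 to 22 days postinfection, once parasitemia appeared. Dosing ran 90 days at 12 mg/kg and 60 days at 7 mg/kg, with 5 dogs per group. Parasitemia was read by fresh-blood examination of marginal ear vein blood from day 10 of infection until parasites were undetectable.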

Active and inactive are the calls of the source.

As to `C[C@@H](c1nc(-c2ccc(C#N)cc2)cs1)[C@](O)(Cn1cncn1)c1ccc(F)cc1F` [RAVUCONAZOLE], the Activity result with Canis familiaris [1] is “Non-toxic”; with Trypanosoma cruzi [2], 100%; with Canis familiaris [3] it was “Non-toxic”; in the data set on Trypanosoma cruzi [4] it was 100%; in the data set with Canis familiaris [5] it was “Non-toxic”; in the data set with Trypanosoma cruzi [7], 60%. In addition, the Activity in the data set on Trypanosoma cruzi [12] was 80%; with Trypanosoma cruzi [13], “Non-toxic”. Also, the outcome in the data set with Canis familiaris [6], with Canis familiaris [8], with Canis familiaris [9], in the data set with Trypanosoma cruzi [10] and with Trypanosoma cruzi [11] was Active.
